These results are taken from ChEMBL document CHEMBL1145211, “Substituted 5,5'-diphenyl-2-thioxoimidazolidin-4-one as CB1 cannabinoid receptor ligands: synthesis and pharmacological evaluation” (J Med Chem, 2005).

Experiment [1] deals with T1, Cannabinoid receptor 1 (Homo sapiens, UniProt P21554). To be noted: CHO, at 10 µM.
For experiment [2], the target named is Cannabinoid receptor 2 (Homo sapiens) (UniProt P34972). As to the kind of experiment: Displacement of [3H]CP-55940 from human CB2 receptor expressed in CHO cells at 10 uM. The format is cell-based. The method in brief:
(§1)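 Membranes (40 µg) from CHO cells stably expressing human CB1 or CB2, with 1 nM [3H]SR141716A (CB1) or 1 nM [3H]CP-55,940 (CB2), and compound at 10 µM. Incubated 1 h at 30 °C in Tris-HCl pH 7.4 with MgCl2, EDTA and 0.5% BSA. Nonspecific binding defined with 10 µM HU-210. Bound ligand recovered on PEI-treated GF/B filters for scintillation counting; reported as % radioligand displaced.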

Experiment [3] has as its target T1, Cannabinoid receptor 1. Description: biochemical. The format is cell-based, CHO.
The target of experiment [4] is T1, Cannabinoid receptor 1. Description: Displacement of [3H]SR-141,716A from human Cannabinoid receptor 1 (CB1 receptor) expressed in CHO cells at 10 uM. The format is cell-based. Summed up: as §1
In experiment [5] the target is T1, Cannabinoid receptor 1. Description: Inhibition of [3H]SR-141,716A binding to human CB1 receptor expressed in CHO cells. The format is cell-based. The method in brief: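 Competition curves on hCB1-CHO membranes (40 µg) with 1 nM [3H]SR141716A and varying compound concentrations, up to 10^-5 M. Incubated 1 h at 30 °C, pH 7.4, 0.5% BSA; final DMSO below 0.1%. Nonspecific binding defined with 10 µM HU-210; filtration, then counting. Ki derived from IC50 by nonlinear fitting and Cheng-Prusoff (Kd 1.13 nM). Mean ± SEM of at least four experiments, each in duplicate.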

The target in experiment [6] is T1, Cannabinoid receptor 1. Particulars: CHO, 10 uM.

Chain of Cannabinoid receptor 2 (Homo sapiens) (P34972 whole entry): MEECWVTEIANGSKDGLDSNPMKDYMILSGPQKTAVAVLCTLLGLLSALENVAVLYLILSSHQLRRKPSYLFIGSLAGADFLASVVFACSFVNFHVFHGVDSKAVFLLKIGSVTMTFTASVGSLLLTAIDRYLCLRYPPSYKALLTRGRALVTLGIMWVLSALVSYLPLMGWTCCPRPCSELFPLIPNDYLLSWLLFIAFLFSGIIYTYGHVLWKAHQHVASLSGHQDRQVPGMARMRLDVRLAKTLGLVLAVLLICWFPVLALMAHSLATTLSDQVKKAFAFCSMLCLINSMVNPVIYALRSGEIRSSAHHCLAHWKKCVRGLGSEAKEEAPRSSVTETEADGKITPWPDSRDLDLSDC
T1 sequence (P21554 whole entry): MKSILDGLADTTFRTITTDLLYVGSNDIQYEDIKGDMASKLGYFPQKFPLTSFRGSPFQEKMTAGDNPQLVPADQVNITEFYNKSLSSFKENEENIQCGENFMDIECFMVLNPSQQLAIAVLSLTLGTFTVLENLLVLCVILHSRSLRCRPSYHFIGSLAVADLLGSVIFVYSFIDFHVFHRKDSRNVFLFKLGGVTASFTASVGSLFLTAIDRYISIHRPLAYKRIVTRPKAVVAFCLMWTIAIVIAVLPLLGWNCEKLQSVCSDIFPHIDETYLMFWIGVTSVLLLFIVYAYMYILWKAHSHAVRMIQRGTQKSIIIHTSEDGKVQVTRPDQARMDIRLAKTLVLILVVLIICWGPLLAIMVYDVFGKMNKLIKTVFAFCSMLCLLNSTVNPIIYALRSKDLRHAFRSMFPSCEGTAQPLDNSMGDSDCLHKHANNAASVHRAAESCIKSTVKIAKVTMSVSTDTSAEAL

With `O=C1NC(c2ccc(Br)cc2)(c2ccc(Br)cc2)C(=O)N1Cc1ccccc1`, the Decrease on Cannabinoid receptor 1 [1] was -74%.
In the case of `O=C1N(Cc2ccccc2)C(=S)NC1(c1ccc(Br)cc1)c1ccc(Br)cc1`, the figures for the Displacement (in experiment [2]; at Cannabinoid receptor 1 [4]) were below 10% and 76%, respectively. For the same compound, the Ki on Cannabinoid receptor 1 [3] is 993 nM. The Decrease at Cannabinoid receptor 1 [1] is -74%.
As for `C=CCN1C(=O)C(c2ccc(Br)cc2)(c2ccc(Br)cc2)NC1=S`, the Displacement was below 15% in experiment [2] and 87.2% on Cannabinoid receptor 1 [4]. Moreover, affinity at Cannabinoid receptor 1 [3] was put at a Ki of 871 nM. Besides, the Decrease at Cannabinoid receptor 1 [1] was -74%.
Regarding `O=C1N(Cc2ccco2)C(=S)NC1(c1ccccc1)c1ccccc1`, the figures for the Displacement (in experiment [2]; at Cannabinoid receptor 1 [4]) were below 15% and 59.2%, respectively.
The like results for `CCCCCCN1C(=O)C(c2ccccc2)(c2ccccc2)NC1=S` were, in that order, below 10% and 38.5%.
Regarding `CCCCN1C(=O)NC(c2ccc(Br)cc2)(c2ccc(Br)cc2)C1=O`, at Cannabinoid receptor 1 [1], the Decrease is -74%.
As to `O=C1N(CCc2ccccc2)C(=S)NC1(c1ccccc1)c1ccccc1`, the Displacement in experiment [2] is below 10%; at Cannabinoid receptor 1 [4] it was 29.3%.
With `C=CCN1C(=O)NC(c2ccc(I)cc2)(c2ccc(I)cc2)C1=O`, the Decrease at Cannabinoid receptor 1 [1] was -74%.
With `CCCCCCCCN1C(=O)C(c2ccc(Cl)cc2)(c2ccc(Cl)cc2)NC1=S`, the Displacement in experiment [2] is below 10%; on Cannabinoid receptor 1 [4] it was 36.6%.
For the compound `CCCCCCCN1C(=O)C(c2ccc(Br)cc2)(c2ccc(Br)cc2)NC1=S`, the Displacement was below 10% in experiment [2] and 34.2% at Cannabinoid receptor 1 [4].
For the compound `CCCCN1C(=O)C(c2ccc(I)cc2)(c2ccc(I)cc2)NC1=S`, the values for the Displacement (in experiment [2]; at Cannabinoid receptor 1 [4]) were below 20% and 77.4%, respectively. The compound also came in with a Ki on Cannabinoid receptor 1 [3] of 724 nM. Besides, the Decrease at Cannabinoid receptor 1 [1] is -74%.
Taken in the same sequence, the figures for `O=C1N(Cc2ccccc2)C(=S)NC1(c1ccc(Cl)cc1)c1ccc(Cl)cc1` were below 15%, 74.2%, 2190 nM and -74%.
As for `CC(C)N1C(=O)C(c2ccccc2)(c2ccccc2)NC1=S`, the Displacement was below 10% in experiment [2] and 42.8% on Cannabinoid receptor 1 [4].
`CCCCN1C(=O)C(c2ccc(Br)cc2)(c2ccc(Br)cc2)NC1=S`: the Displacement in experiment [2] is below 15%; on Cannabinoid receptor 1 [4], 73.8%. The Ki at Cannabinoid receptor 1 [3] stood at 1410 nM.
Turning to `CCCCCCCN1C(=O)C(c2ccc(Cl)cc2)(c2ccc(Cl)cc2)NC1=S`, the values for the Displacement (in experiment [2]; on Cannabinoid receptor 1 [4]) were below 10% and 67.8%, respectively.
The like results for `CCCCCCN1C(=O)C(c2ccc(Br)cc2)(c2ccc(Br)cc2)NC1=S` were, in that order, below 10% and 45.5%.
Turning to `CC(C)CN1C(=O)C(c2ccc(Cl)cc2)(c2ccc(Cl)cc2)NC1=S`, the Displacement in experiment [2] is below 20%; at Cannabinoid receptor 1 [4] it was 76.1%. The same compound came in with a Ki on Cannabinoid receptor 1 [3] of 2090 nM. The Decrease at Cannabinoid receptor 1 [1] was -74%.
In the case of `CC(C)N1C(=O)C(c2ccc(Br)cc2)(c2ccc(Br)cc2)NC1=S`, the Displacement was below 15% in experiment [2] and 91.7% at Cannabinoid receptor 1 [4]. The Ki on Cannabinoid receptor 1 [3] was 3630 nM.
As to `CC(C)CN1C(=O)C(c2ccccc2)(c2ccccc2)NC1=S`, the Displacement in experiment [2] is below 10%; on Cannabinoid receptor 1 [4], 34.6%.
Regarding `O=C1N(Cc2ccccc2)C(=S)NC1(c1ccccc1)c1ccccc1`, the Displacement in experiment [2] is below 10%; on Cannabinoid receptor 1 [4], 44.7%.
Regarding `CC(C)CN1C(=O)C(c2ccc(Br)cc2)(c2ccc(Br)cc2)NC1=S`, the Displacement in experiment [2] was below 20%; at Cannabinoid receptor 1 [4] it was 76.3%. Besides, on Cannabinoid receptor 1 [3], the Ki came out at 1780 nM. Further, the Decrease on Cannabinoid receptor 1 [1] was -74%.
The like results for `C=CCN1C(=O)C(c2ccc(I)cc2)(c2ccc(I)cc2)NC1=S` were, in that order, below 20%, 94.2%, 589 nM and -74%.
`CCN1C(=O)C(c2ccc(Br)cc2)(c2ccc(Br)cc2)NC1=S`: the Displacement is below 20% in experiment [2] and 90.9% at Cannabinoid receptor 1 [4]. On Cannabinoid receptor 1 [3], the Ki worked out at 2190 nM.
Take `CCCCCCCN1C(=O)C(c2ccccc2)(c2ccccc2)NC1=S`: the results for the Displacement (in experiment [2]; on Cannabinoid receptor 1 [4]) were below 10% and 28.8%, respectively.
The like results for `CCCCN1C(=O)C(c2ccccc2)(c2ccccc2)NC1=S` were, in that order, below 10% and 42.8%.
In the case of `CCN1C(=O)C(c2ccccc2)(c2ccccc2)NC1=S`, the Displacement in experiment [2] was below 10%; at Cannabinoid receptor 1 [4], 40%.
The like results for `O=C1N(CCCO)C(=S)NC1(c1ccccc1)c1ccccc1` were, in that order, below 10% and 20.8%.
As to `O=C1N(CCc2ccccc2)C(=S)NC1(c1ccc(Cl)cc1)c1ccc(Cl)cc1`, the Displacement in experiment [2] was below 15%; on Cannabinoid receptor 1 [4], 79.4%. The same compound displayed a Ki at Cannabinoid receptor 1 [3] of 3800 nM.
For the compound `COCCCN1C(=O)C(c2ccccc2)(c2ccccc2)NC1=S`, the values for the Displacement (in experiment [2]; on Cannabinoid receptor 1 [4]) were below 15% and 29.4%, respectively.
Compound `CCCCN1C(=O)NC(c2ccc(I)cc2)(c2ccc(I)cc2)C1=O` had a Ki on Cannabinoid receptor 1 [3] of 1820 nM. Also, on Cannabinoid receptor 1 [1], the Decrease is -74%.
`C=CCN1C(=O)C(c2ccccc2)(c2ccccc2)NC1=S`: the Displacement was below 15% in experiment [2] and 40% on Cannabinoid receptor 1 [4].
Take `O=C1N(CCc2ccccc2)C(=S)NC1(c1ccc(Br)cc1)c1ccc(Br)cc1`: the Displacement is below 10% in experiment [2] and 54.6% at Cannabinoid receptor 1 [4]. At Cannabinoid receptor 1 [5], this compound showed a Ki above 10000 nM.
With `CCCCCCCCN1C(=O)C(c2ccccc2)(c2ccccc2)NC1=S`, the Displacement in experiment [2] is below 20%; at Cannabinoid receptor 1 [4], 38.8%.
`CCCCCCCCN1C(=O)C(c2ccc(Br)cc2)(c2ccc(Br)cc2)NC1=S`: the Displacement in experiment [2] was below 10%; on Cannabinoid receptor 1 [4] it was 23.4%.
The compound `CCCCCCC(C)(C)c1cc(O)c2c(c1)OC(C)(C)[C@H]1CC=C(CO)C[C@H]21` [DEXANABINOL] gave an Increase on Cannabinoid receptor 1 [6] of 130%. The affinity on Cannabinoid receptor 1 [3], expressed as Ki, was 18.6 nM.
